In PubChem BioAssay AID493079 (The Scripps Research Institute Molecular Screening Center, 2011) one finds IC50 data, which are given here for 30 compounds.

Calls of active or inactive are those of the source.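 Rule for the calls: active = IC50 of 10 µM or lower for blocking Epstein-Barr viral protein EBNA-1 from binding DNA; inactive = IC50 above 10 µM.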

A word on the IC50: it is the concentration at which inhibition is half-maximal.

The assay addresses EBNA-1 DNA-binding domain (Epstein-Barr virus). The assay is described as follows: EBNA-1 DNA-binding inhibitor potency, late-stage follow-up, biochemical, fluorescence polarization, dose response, assay provider data (AID 493079). The settings on record: recombinant EBNA1 DBD, Cy5-DNA fluorescence polarization. Put shortly:
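Read-out basis: IC50 from lowered polarization, reflecting more unbound DNA probe | Material: EBNA-1 DBD (aa 448-610), E. coli-expressed | Doses: Compound dose-response series | Also added: Cy5-labelled DNA hairpin probe, 36-bp oligonucleotide | Technique: Cy5 fluorescence polarization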
With `COc1cccc(C(=O)Nc2nc3ccc(S(C)(=O)=O)cc3s2)c1`, the IC50 entry was “inactive”.

Regarding `Cc1cccc(C(=O)Nc2nc3ccc(S(C)(=O)=O)cc3s2)c1`, the IC50 entry was “inactive”. Take `Cc1cc(C(=O)CSc2nnnn2C2CC2)c(C)n1CC1CCCO1` (stereo not given): the IC50 entry is “inactive”. In the case of `CS(=O)(=O)c1ccc2nc(NC(=O)c3cccc(Cl)c3)sc2c1`, the IC50 was > 148 µM (inactive). On to `CS(=O)(=O)c1ccc2nc(NC(=O)c3cccc(F)c3)sc2c1`, for which the IC50 was > 148 µM (inactive).

Turning to `Cc1cc(C(=O)CSc2nnnn2C)c(C)n1CC1CCCO1` (stereo not given), the IC50 is > 148 µM (inactive). The value for `Cc1ccc(C(=O)Nc2nc3cc(Br)ccc3s2)cc1C` was > 148 µM (inactive); that for `Cc1cc(C(=O)CSc2nnnn2-c2ccccc2)c(C)n1C` was “inactive”; that for `COc1ccc2nc(NC(=O)c3ccc(C)c(C)c3)sc2c1` was > 148 µM (inactive). `COc1ccccc1C(=O)Nc1nc2ccc(S(C)(=O)=O)cc2s1`: the IC50 is > 148 µM (inactive).

For the compound `O=C(CSc1nnnn1-c1ccccc1)c1ccn(CC2CCCO2)c1` (stereo not given), the IC50 is > 148 µM (inactive). In the case of `Cc1ccc(C(=O)Nc2nc3ccc(Br)cc3s2)cc1C`, the IC50 is > 148 µM (inactive). On to `Cc1cccc(-n2nnnc2SCC(=O)c2cc(C)n(CC3CCCO3)c2C)c1` (stereo not given), for which the IC50 was > 148 µM (inactive). The value for `Cc1cc(C(=O)CSc2nnnn2-c2ccc(Cl)cc2)c(C)n1CC1CCCO1` (stereo not given) was > 148 µM (inactive); that for `CS(=O)(=O)c1ccc2nc(NC(=O)c3ccccc3F)sc2c1` was > 148 µM (inactive). For `Cc1ccc(C(=O)Nc2nc3cc(F)ccc3s2)cc1C` the value was > 148 µM (inactive); for `Cc1ccccc1-n1nnnc1SCC(=O)c1cc(C)n(CC2CCCO2)c1C` (stereo not given), > 148 µM (inactive). On to `Cc1ccc(-n2nnnc2SCC(=O)c2cc(C)n(CC3CCCO3)c2C)cc1` (stereo not given), for which the IC50 was 5.47 µM. For `CCn1c(C)cc(C(=O)CSc2nnnn2-c2ccccc2)c1C` the value was > 148 µM (inactive). For `Cc1ccccc1C(=O)Nc1nc2ccc(S(C)(=O)=O)cc2s1`, the IC50 was > 148 µM (inactive).

`Cc1cc(C(=O)CSc2nnnn2-c2ccccc2)c(C)n1Cc1cccs1`: the IC50 is > 148 µM (inactive). As for `COc1ccc2sc(NC(=O)c3ccc(C)c(C)c3)nc2c1`, the IC50 is > 148 µM (inactive). The value for `COc1ccc(-n2nnnc2SCC(=O)c2cc(C)n(CC3CCCO3)c2C)cc1` (stereo not given) was “inactive”; that for `Cc1cc(C(=O)CSc2nnnn2-c2cccc(F)c2)c(C)n1CC1CCCO1` (stereo not given) was > 148 µM (inactive).

Turning to `CS(=O)(=O)c1ccc2nc(NC(=O)c3ccccc3Cl)sc2c1`, the IC50 was > 148 µM (inactive). For `Cc1ccc(C(=O)Nc2nc3ccc(S(C)(=O)=O)cc3s2)cc1` the value was > 148 µM (inactive); for `CS(=O)(=O)c1ccc2nc(NC(=O)c3ccc(Cl)cc3)sc2c1`, “inactive”. As for `COc1cccc2sc(NC(=O)c3ccc(C)c(C)c3)nc12`, the IC50 is > 148 µM (inactive). On to `COc1ccc(C(=O)Nc2nc3ccc(S(C)(=O)=O)cc3s2)cc1`, for which the IC50 entry is “inactive”. The value for `COCCn1c(C)cc(C(=O)CSc2nnnn2-c2ccccc2)c1C` was > 148 µM (inactive).
